pIC50: −log10 of the molar value. Active and inactive are the calls of the source. No cut-off for these calls is given here.
Experiments:
A549 [1] = test: Induction of apoptosis in human A549 cells assessed as late apoptotic cells at 10 nM after 24 hrs by annexin V-FITC/propidium iodide staining-based flow cytometric method (reference value: 0.01%); type: functional
A549 [2] = test: Induction of apoptosis in human A549 cells assessed as late apoptotic cells at 3 nM after 48 hrs by annexin V-FITC/propidium iodide staining-based flow cytometric method (reference value: 0.01%); type: functional
Tubulin (Sus scrofa) [3] = target: T1, Tubulin (Sus scrofa) (UniProt P02554+P02550); test: Inhibition of [3H]-colchicine binding to porcine brain tubulin at 5 uM relative to control
T1 sequence (P02550 whole entry, looked up): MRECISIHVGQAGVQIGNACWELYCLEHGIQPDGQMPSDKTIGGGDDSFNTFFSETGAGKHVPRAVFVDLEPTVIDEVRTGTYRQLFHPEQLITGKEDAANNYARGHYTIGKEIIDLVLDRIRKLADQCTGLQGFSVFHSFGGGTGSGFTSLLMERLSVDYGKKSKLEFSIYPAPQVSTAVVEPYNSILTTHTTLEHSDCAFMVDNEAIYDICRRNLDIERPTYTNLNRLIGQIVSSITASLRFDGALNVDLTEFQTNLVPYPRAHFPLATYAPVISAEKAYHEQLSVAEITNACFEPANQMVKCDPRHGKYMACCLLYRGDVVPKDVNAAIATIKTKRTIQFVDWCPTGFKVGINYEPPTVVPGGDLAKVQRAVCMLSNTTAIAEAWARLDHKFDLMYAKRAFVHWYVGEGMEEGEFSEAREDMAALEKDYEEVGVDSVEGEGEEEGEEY
T1 sequence (P02554 whole entry, looked up): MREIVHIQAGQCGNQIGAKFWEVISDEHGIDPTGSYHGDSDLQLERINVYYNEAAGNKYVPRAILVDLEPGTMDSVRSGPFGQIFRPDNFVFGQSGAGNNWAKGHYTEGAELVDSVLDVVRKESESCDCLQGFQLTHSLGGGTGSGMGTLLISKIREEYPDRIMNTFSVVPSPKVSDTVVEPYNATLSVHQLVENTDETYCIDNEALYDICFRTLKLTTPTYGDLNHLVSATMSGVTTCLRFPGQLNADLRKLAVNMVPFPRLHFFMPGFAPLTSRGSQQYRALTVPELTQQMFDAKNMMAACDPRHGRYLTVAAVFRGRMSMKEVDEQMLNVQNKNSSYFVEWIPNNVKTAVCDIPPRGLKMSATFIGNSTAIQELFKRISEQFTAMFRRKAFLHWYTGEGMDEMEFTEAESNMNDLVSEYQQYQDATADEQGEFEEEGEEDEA
Summary of the method: (§1)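 Competition with [3H]colchicine at 5 μM; test agents at 5 or 1 μM. Mean ± SD of at least three independent experiments.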

MCF7 [4] = test: Cytotoxicity against human MCF7 cells assessed as cell viability after 48 hrs by MTT assay; type: functional, cell-based; details: MCF7, 48 h
Summary of the method: (§2)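 Cancer cell lines treated with compound for 48 h, and viability read by MTT assay. IC50 given as mean ± SD from at least three independent experiments.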

A549 [5] = test: Cell cycle arrest in human A549 cells assessed as decrease in cell level at G1 phase at 1 to 10 nM after 24 to 48 hrs by propidium iodide staining-based flow cytometric analysis; type: functional
Summary of the method: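 A549 cells exposed to compound for 24, 48 or 72 h, then trypsinized and harvested. DNA stained with propidium iodide and analyzed by flow cytometry. Percentage of cells in each cell-cycle phase was quantified from the DNA histograms, with sub-G1 taken as the hypodiploid peak. Performed at least three times; representative experiments shown.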

[6] = Cytotoxicity against human A2780/TAX cells assessed as growth inhibition after 48 hrs by MTT assay; type: functional, cell-based
Summary of the method: (§3)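 Drug-resistant lines were tested by a 48 h MTT viability assay. IC50 was derived from dose-response curves and reported as mean ± SE of at least three independent experiments.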

[7] = Metabolic stability in Sprague-Dawley rat liver microsomes assessed as compound remaining at 60 mins in presence of NADPH regenerating system by HPLC method; type: ADME; details: read-out: Stability
Summary of the method: (§4)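 Test compound incubated with rat liver microsomes at 37 ℃ in buffer containing an NADPH regenerating system for the stated time. Remaining parent compound was quantified by HPLC.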

A549 [8] = test: Induction of apoptosis in human A549 cells assessed as late apoptotic cells at 1 nM after 48 hrs by annexin V-FITC/propidium iodide staining-based flow cytometric method (reference value: 0.01%); type: functional
Mus musculus = test: Toxicity in BALB/c nude mouse xenografted with human A549 cells assessed as loss of body weight at 30 mg/kg, ip administered every other day for 1 month measured every other day post dose relative to vehicle-treated control; type: organism-based; details: in vivo
Tubulin (Sus scrofa) [9] = target: T1, Tubulin (Sus scrofa); test: Inhibition of [3H]-colchicine binding to porcine brain tubulin at 1 uM relative to control; summary of the method: as §1
A549 [10] = test: Disruption of mitochondrial membrane potential in human A549 cells assessed as green fluorescence intensity at 1 nM after 24 hrs by JC1 staining-based flow cytometric method (reference value: 0.02%); type: functional
A549 [11] = test: Induction of apoptosis in human A549 cells assessed as necrotic cells at 3 nM after 48 hrs by annexin V-FITC/propidium iodide staining-based flow cytometric method (reference value: 0.01%); type: functional
Summary of the method: (§5)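 A549 cells exposed 24 h or 48 h at indicated concentrations, then trypsinized, harvested and stained with Annexin V-FITC and PI; flow cytometry quadrants scored as necrotic (upper left), late apoptotic (upper right), live (bottom left) and early apoptotic (bottom right). Five independent experiments, representative shown.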

[12] = Cytotoxicity against human MCF7/DX cells assessed as growth inhibition after 48 hrs by MTT assay; type: functional, cell-based; summary of the method: as §3
[13] = Selectivity ratio of IC50 for human BJ cells to IC50 for human A549 cells; type: ADME, cell-based; details: BJ cells versus A549 cells, read-out: Ratio IC50
Summary of the method: (§6)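 Selectivity ratio = IC50 in normal cells / IC50 in A549; IC50 values mean ± SE from dose-response curves of at least three independent experiments. HUVECs kept quiescent in endothelial cell medium with 0.5% fetal calf serum, no growth factor.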

A549 [14] = test: Antitumor activity against human A549 cells xenografted in BALB/c nude mouse assessed as tumor growth inhibition at 30 mg/kg, ip administered every other day for 1 month measured every other day post dose relative to vehicle-treated control; type: functional; details: read-out: TGI
A549 [15] = test: Induction of apoptosis in human A549 cells assessed as late apoptotic cells at 1 nM after 24 hrs by annexin V-FITC/propidium iodide staining-based flow cytometric method (reference value: 0.01%); type: functional
Tubulin = Tubulin (Sus scrofa, UniProt P02554+P02550); test: Inhibition of porcine brain tubulin polymerization measured every 60 secs for 60 mins by DAPI staining-based fluorescence assay
[16] = Selectivity ratio of IC50 for quiescent HUVEC to IC50 for human A549 cells; type: ADME, cell-based; details: quiescent HUVEC versus A549 cells, read-out: Ratio IC50; summary of the method: as §6
[17] = Cytotoxicity against human MCF10A cells assessed as growth inhibition after 48 hrs by MTT assay; type: cell-based; details: MCF-10A
Summary of the method: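 Non-tumorigenic cells given 48 h compound exposure, and viability read by MTT. IC50 is mean ± SE from dose-response curves of at least three independent experiments. HUVECs were kept quiescent in endothelial cell medium with 0.5% fetal calf serum and no growth factor.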

A549 [18] = test: Induction of apoptosis in human A549 cells assessed as viable cells at 1 nM after 24 hrs by annexin V-FITC/propidium iodide staining-based flow cytometric method (reference value: 98.9%); type: functional; details: A549, 24 h, read-out: Activity; summary of the method: as §5
HeLa = test: Cytotoxicity against human HeLa cells assessed as cell viability after 48 hrs by MTT assay; type: functional, cell-based; summary of the method: as §2
A549 [19] = test: Induction of apoptosis in human A549 cells assessed as viable cells at 3 nM after 24 hrs by annexin V-FITC/propidium iodide staining-based flow cytometric method (reference value: 98.9%); type: functional; details: A549, 24 h, read-out: Activity; summary of the method: as §5
MCF7 [20] = test: Resistance index, ratio of IC50 for human MCF7/DX cells to IC50 for human MCF7 cells; type: functional
A549 [21] = test: Disruption of mitochondrial membrane potential in human A549 cells at 1 to 10 nM after 24 hrs by JC1/Hoechst 33342 staining-based laser scanning confocal microscopy; type: functional, cell-based
Summary of the method: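 After 24 h compound treatment, A549 cells were incubated with JC-1 for 30 min and visualized by laser scanning confocal microscopy.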

A2780 = test: Cytotoxicity against human A2780 cells assessed as cell viability after 48 hrs by MTT assay; type: functional, cell-based; details: A2780, 48 h; summary of the method: as §2
A549 [22] = test: Disruption of mitochondrial membrane potential in human A549 cells assessed as red fluorescence intensity at 10 nM after 24 hrs by JC1 staining-based flow cytometric method (reference value: 99.2%); type: functional
A549 [23] = test: Induction of apoptosis in human A549 cells assessed as necrotic cells at 1 nM after 24 hrs by annexin V-FITC/propidium iodide staining-based flow cytometric method (reference value: 0.03%); type: functional
A549 [24] = test: Induction of apoptosis in human A549 cells assessed as necrotic cells at 3 nM after 24 hrs by annexin V-FITC/propidium iodide staining-based flow cytometric method (reference value: 0.03%); type: functional
[25] = Metabolic stability in Sprague-Dawley rat liver microsomes assessed as compound remaining at 30 mins in presence of NADPH regenerating system by HPLC method; type: ADME; details: read-out: Stability; summary of the method: as §4

- inhibition (Tubulin (Sus scrofa) [3]): 96%
- remaining at 1 h [7]: 80.5%
- inhibition (Tubulin (Sus scrofa) [9]): 82%
- IC50 (Tubulin): 2.68 µM
- remaining at 0.5 h [25]: 85.6%
SMILES: COc1ccc2c(/C=C(\C)C(=O)c3cc(OC)c(OC)c(OC)c3)c[nH]c2c1
- Activity (A549 [1]): 12.41%
- Activity (A549 [2]): 33.4%
- pIC50 (MCF7 [4]): 8.22
- Activity (A549 [5]): Active
- pIC50 [6]: 6.91
- Activity (A549 [8]): 14.6%
- Activity (Mus musculus): Non-toxic
- Activity (A549 [10]): 1.78%
- Activity (A549 [11]): 2.69%
- pIC50 [12]: 8.05
- selectivity ratio [13]: 2970
- inhibition in vivo at 30 mg/kg (A549 [14]): 66.1%
- Activity (A549 [15]): 2.12%
- selectivity ratio [16]: 54.3
- pIC50 [17]: 5.57
- viability at 0.001 µM (A549 [18]): 83.7%
- pIC50 (HeLa): 8.15
- viability at 0.003 µM (A549 [19]): 69.7%
- Ratio IC50 (MCF7 [20]): 1.5
- Activity (A549 [21]): Active
- pIC50 (A2780): 8.10
- Activity (A549 [22]): 40.7%
- Activity (A549 [23]): 1.45%
- Activity (A549 [24]): 1.07%
